The text below walks through data of ChEMBL document CHEMBL1121649, “Benz-fused mesoionic xanthine analogues as inhibitors of cyclic-AMP phosphodiesterase” (J Med Chem, 1981).

Common to all, as to format: protein assay
The target in assay [1] is T1, Heart phosphodiesterase (Bos taurus, UniProt Q01061+P14100+E1BN64). Nature of the assay: Inhibition of cAMP phosphodiesterase in bovine heart. The conditions noted are these: for IC50: read-out: I50. Summed up:
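I50 taken from a plot of uninhibited over inhibited velocity (V0/V) against inhibitor concentration, read where V0/V = 2. At least five inhibitor concentrations giving 25–75% inhibition were tested per inhibitor.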

In assay [2] the target is T1, Heart phosphodiesterase. Description: Inhibition of bovine heart cAMP-phosphodiesterase (Insoluble).
Assay [3] concerns the target Heart phosphodiesterase (Bos taurus) (UniProt Q01061+P14100+E1BN64). Nature of the assay: Percent inhibition of bovine heart cAMP-phosphodiesterase at 10-20 uM.

In general, inhibition refers to the relative decrease from the control value, in per cent. Read a high inhibition as strong suppression.

As to `CCOc1ccc2c(c1)sc1[n+]2C(=O)C(CC)C(=O)N1CC1CC1` (stereo not given), the I50 on Heart phosphodiesterase [1] came to 69 µM.
For `CC(C)C1C(=O)N(CC2CC2)c2sc3ccccc3[n+]2C1=O` (stereo not given), the I50 entry at Heart phosphodiesterase [2] is given as “Insoluble”.
Same read-out and setting: with `COC(=O)c1cc(=O)n2c(sc3ccccc32)c1C(=O)OC` the entry was “Insoluble”.
For `CCC1C(=O)N(CC)c2sc3ccccc3[n+]2C1=O` (stereo not given), the IC50 on Heart phosphodiesterase [1] was 153 µM.
On Heart phosphodiesterase [1], `CCC1C(=O)N=C2Sc3ccccc3N2C1=O` (stereo not given) returned an I50 of 467 µM.
Consider `Cn1c(=O)c2nc[nH]c2n(C)c1=O` [THEOPHYLLINE], for which, on Heart phosphodiesterase [1], the IC50 was 412 µM.
For `CCC1C(=O)N(CC2CC2)c2sc3cc(C)c(C)cc3[n+]2C1=O` (stereo not given), on Heart phosphodiesterase [2], the I50 entry is “Insoluble”.
`CCC1C(=O)N(CC2CCCC2)c2sc3ccccc3[n+]2C1=O` (stereo not given) yielded an I50 at Heart phosphodiesterase [1] of 102 µM.
Regarding `CCOc1ccc2c(c1)sc1[n+]2C(=O)C(CC)C(=O)N1CC1CCCCC1` (stereo not given), the I50 at Heart phosphodiesterase [1] is 8 µM. The inhibition in assay [3] turned out to be 40%.
